Laboratory results published in ChEMBL document CHEMBL1150800, “Multiple-dose escalation study of the safety, pharmacokinetics, and biologic activity of oral AMD070, a selective CXCR4 receptor inhibitor, in human subjects” (Antimicrob Agents Chemother, 2007).
Converted amounts (≈) assume the structure as drawn.

Legend:
[1] = Drug level in fasting healthy human at 50 mg, po administered as single dose after 12 hrs; type: ADME, organism-based; settings: in vivo, read-out: Drug uptake
Method in brief: (§1)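 Healthy male volunteers, three per cohort, one oral dose after 8-h overnight fast, fasting kept until 1 h post-dose. Plasma sampled predose and at 0.5, 1, 1.5, 2, 3, 4, 6, 8, 12, 16, 20, 24 h. Levels by validated HPLC-MS/MS (liquid-liquid extraction, positive-ion electrospray). Noncompartmental analysis, log-linear trapezoidal AUC, summarized per cohort.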

[2] = Tmax in fasting healthy human at 200 mg, po administered every 12 hrs; type: ADME, organism-based; settings: in vivo
Method in brief: (§2)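 Six healthy male volunteers per cohort received seven oral doses q12h. Morning doses followed an 8-h fast, with fasting continued until 1 h post-dose. After the final dose (72 h after the first), plasma was sampled pre-dose and at 0.5–24 h, and assayed by validated HPLC-MS/MS. Tmax came from individual noncompartmental analysis, summarized per cohort.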

[3] = Half life in rat; type: ADME, organism-based; settings: in vivo
Homo sapiens [4] = assay: Apparent volume of distribution in fasting healthy human at 200 mg, po administered as single dose after 12 hrs; type: ADME, organism-based; settings: in vivo; method in brief: as §1
Homo sapiens [5] = assay: Half life in fasting healthy human at 100 mg, po administered as single dose after 12 hrs; type: ADME, organism-based; settings: in vivo; method in brief: as §1
[6] = test system: Human immunodeficiency virus 1; assay: Antiviral activity against HIV1 NL4.3 in human MT4 cells; type: functional, organism-based; settings: Human immunodeficiency virus 1, MT4
[7] = AUC (0 to 12 hrs) in fasting healthy human at 200 mg, po administered every 12 hrs measured between 72 to 84 hrs postdose; type: ADME, organism-based; set-up: dose 200 mg, time < 12 hr, route oral; settings: plasma
Method in brief: (§3)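 Six healthy men per cohort dosed orally q12h for seven doses. Morning doses given after 8-h fast, with fasting until 1 h post-dose. After the final dose (72 h after the first) plasma was sampled predose and 0.5–24 h. Validated HPLC-MS/MS assay. Noncompartmental parameters (log-linear trapezoidal AUC) from all time points, summarized per cohort.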

[8] = Tmax in fasting healthy human at 200 mg, po administered as single dose; type: ADME, organism-based; settings: in vivo
Method in brief: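 Healthy male volunteers (cohort C, n=3) took one oral dose after an 8-h overnight fast and kept fasting to 1 h post-dose. Drug was measured by validated HPLC-MS/MS (positive electrospray), and Tmax was taken by noncompartmental analysis of individual curves.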

[9] = Terminal half life in rat; type: ADME, organism-based; settings: in vivo
[10] = Cmax in fasting healthy human at 100 mg, po administered every 12 hrs; type: ADME, organism-based; set-up: dose 100 mg, route oral; settings: in vivo; method in brief: as §3
[11] = Tmax in fasting healthy human at 100 mg, po administered every 12 hrs; type: ADME, organism-based; settings: in vivo; method in brief: as §2
[12] = Drug level in fasting healthy human at 200 mg, po administered as single dose after 12 hrs; type: ADME, organism-based; settings: in vivo, read-out: Drug uptake; method in brief: as §1
Homo sapiens [13] = assay: Apparent volume of distribution in fasting healthy human at 50 mg, po administered as single dose after 12 hrs; type: ADME, organism-based; settings: in vivo; method in brief: as §1
Homo sapiens [14] = assay: Half life in fasting healthy human at 400 mg, po administered as single dose after 12 hrs; type: ADME, organism-based; settings: in vivo; method in brief: as §1
[15] = Tmax in fasting healthy human at 100 mg, po administered as single dose; type: ADME, organism-based; settings: in vivo; method in brief: as §1
[16] = Oral bioavailability in dog; type: ADME, organism-based, Canis lupus familiaris; settings: in vivo
Homo sapiens [17] = assay: Apparent volume of distribution in fasting healthy human at 400 mg, po administered every 12 hrs; type: ADME, organism-based; settings: in vivo; method in brief: as §3
[18] = Cmax in fasting healthy human at 400 mg, po administered as single dose; type: ADME, organism-based; set-up: dose 400 mg, route oral; settings: in vivo; method in brief: as §1
[19] = Drug level in fasting healthy human at 100 mg, po administered every 12 hrs measured after 72 hrs; type: ADME, organism-based; settings: in vivo, read-out: Drug uptake; method in brief: as §3
Homo sapiens [20] = assay: Half life in fasting healthy human at 50 mg, po administered as single dose after 12 hrs; type: ADME, organism-based; settings: in vivo; method in brief: as §1
[21] = Oral bioavailability in rat; type: ADME, organism-based; settings: in vivo
Homo sapiens [22] = assay: Decrease in CD4 cell count in fasting healthy human at 200 mg, po administered every 12 hrs measured after 24 hrs relative to baseline; type: functional; set-up: scale not given: the % may be the effect or the level left
Method in brief: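 CD4+ counts drawn before the first dose and at 2, 4, 6, 8 and 24 h after the final (seventh) q12h oral dose in fasting healthy men. Each post-dose value divided by the baseline value to give a ratio. Deviation from no effect tested by Wilcoxon rank sum, dose trend by Jonckheere-Terpstra.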

[23] = Drug level in fasting healthy human at 400 mg, po administered as single dose after 12 hrs; type: ADME, organism-based; settings: in vivo, read-out: Drug uptake; method in brief: as §1
Homo sapiens [24] = assay: Induction of leucocytosis in po dosed fasting healthy human assessed as increase in WBC count; type: functional, organism-based
Method in brief: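 Total WBC drawn predose and at 2, 4, 6, 8 and 24 h after oral dosing (single-dose cohorts from 200 mg, and multiple-dose cohorts). Ratio taken to baseline. WBC ratio against plasma concentration at all sampling times (n = 232) fit to an Emax model giving Emax and EC50. Per-subject maximum ratio also fit to dose, AUC0-24 and Cmax.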

[25] = Half life in dog; type: ADME, organism-based, Canis lupus familiaris; settings: in vivo
Homo sapiens [26] = assay: Apparent volume of distribution in fasting healthy human at 100 mg, po administered as single dose after 12 hrs; type: ADME, organism-based; settings: in vivo; method in brief: as §1
[27] = Drug level in fasting healthy human at 200 mg, po administered every 12 hrs measured after 84 hrs; type: ADME, organism-based; settings: in vivo, read-out: Drug uptake; method in brief: as §3

concentration at 12 h [1]: 0.0015 µg/mL
Tmax [2]: 1.8 h
half-life [3]: 1.4 h
Vd (Homo sapiens [4]): 2152 L
t1/2 (Homo sapiens [5]): 7.6 h
EC90 [6]: 0.044 mg/L (≈ 0.126 µM)
IC50 [6]: 0.0023 mg/L (≈ 0.00658 µM)
AUC at 12 h [7]: 1.59 µg·h/mL
Tmax [8]: 1 h
half-life [9]: 10 h
Cmax [10]: 0.461 µg/mL
Tmax [11]: 1.7 h
concentration at 12 h [12]: 0.0116 µg/mL
Vd (Homo sapiens [13]): 3620 L
t1/2 (Homo sapiens [14]): 11.2 h
Tmax [15]: 1.5 h
bioavailability [16]: 80%
Vd (Homo sapiens [17]): 966 L
Cmax [18]: 1.4 µg/mL
concentration at 72 h [19]: 0.0068 µg/mL
t1/2 (Homo sapiens [20]): 10.8 h
bioavailability [21]: 20%
concentration at 12 h [23]: 0.0446 µg/mL
half-life [25]: 0.7 h
Vd (Homo sapiens [26]): 3940 L
concentration at 84 h [27]: 0.033 µg/mL
Compound: NCCCCN(Cc1nc2ccccc2[nH]1)[C@H]1CCCc2cccnc21 [MAVORIXAFOR]
Activity (Homo sapiens [22]): 80%
EC50 (Homo sapiens [24]): 0.039 mg/L (≈ 0.112 µM)
